Laboratory results reported in ChEMBL document CHEMBL1131106, “Synthesis and characterization of heteroarotinoids demonstrate structure specificity relationships” (J Med Chem, 1998).

Key:
[1] = molecular target: T1, Retinoic acid receptor beta (Homo sapiens, UniProt P10826); assay: Transcriptional activation in CV-1 cells expressing RAR-beta receptor; assay type: cell-based
T1 sequence (P10826 whole entry): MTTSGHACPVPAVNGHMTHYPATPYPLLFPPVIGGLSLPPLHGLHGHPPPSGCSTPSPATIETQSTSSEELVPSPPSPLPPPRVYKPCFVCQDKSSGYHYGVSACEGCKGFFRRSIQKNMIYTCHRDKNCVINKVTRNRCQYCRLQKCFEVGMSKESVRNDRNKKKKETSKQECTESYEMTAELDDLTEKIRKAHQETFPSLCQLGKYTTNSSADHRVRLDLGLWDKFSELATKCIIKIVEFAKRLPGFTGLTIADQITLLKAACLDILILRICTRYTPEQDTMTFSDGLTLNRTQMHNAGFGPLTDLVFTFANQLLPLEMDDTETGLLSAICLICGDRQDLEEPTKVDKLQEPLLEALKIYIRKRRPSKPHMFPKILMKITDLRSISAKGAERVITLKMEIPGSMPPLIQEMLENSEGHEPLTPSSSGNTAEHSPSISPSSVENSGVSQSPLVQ
Procedure, shortened: (§1)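 CV-1 cells co-transfected by calcium phosphate with receptor expression plasmid, luciferase reporter MTV-TREp-LUC (two TRE-palindromic copies; RAR assays), β-galactosidase internal control plasmid and pGEM carrier. Incubated 40 h with or without various retinoid concentrations. Luciferase read in extracts, normalized to β-galactosidase. Triplicate. Activity normalized to 9-cis-retinoic acid; EC50 = concentration giving 50% maximal response.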

[2] = molecular target: T2, Retinoic acid receptor alpha (Homo sapiens, UniProt P10276); assay: Transcriptional activation in CV-1 cells expressing RAR-alpha receptor; assay type: cell-based; procedure, shortened: as §1
T2 sequence (P10276 whole entry): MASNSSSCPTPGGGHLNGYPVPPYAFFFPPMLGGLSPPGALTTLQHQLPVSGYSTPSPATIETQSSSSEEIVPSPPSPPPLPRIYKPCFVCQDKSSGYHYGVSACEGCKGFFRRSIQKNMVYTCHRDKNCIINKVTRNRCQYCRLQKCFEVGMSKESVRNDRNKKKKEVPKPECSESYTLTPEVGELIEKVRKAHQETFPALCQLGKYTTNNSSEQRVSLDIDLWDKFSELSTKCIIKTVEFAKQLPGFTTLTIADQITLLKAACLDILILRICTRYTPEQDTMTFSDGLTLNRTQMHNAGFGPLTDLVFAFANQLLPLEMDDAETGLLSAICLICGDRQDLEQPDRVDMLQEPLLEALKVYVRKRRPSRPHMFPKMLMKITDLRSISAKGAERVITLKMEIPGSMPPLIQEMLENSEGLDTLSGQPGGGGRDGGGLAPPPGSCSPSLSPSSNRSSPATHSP

[3] = molecular target: T3, Retinoic acid receptor gamma (Homo sapiens, UniProt P13631); assay: Transcriptional activation in CV-1 cells expressing RAR-gamma receptor; assay type: cell-based; procedure, shortened: as §1
T3 sequence (P13631 whole entry): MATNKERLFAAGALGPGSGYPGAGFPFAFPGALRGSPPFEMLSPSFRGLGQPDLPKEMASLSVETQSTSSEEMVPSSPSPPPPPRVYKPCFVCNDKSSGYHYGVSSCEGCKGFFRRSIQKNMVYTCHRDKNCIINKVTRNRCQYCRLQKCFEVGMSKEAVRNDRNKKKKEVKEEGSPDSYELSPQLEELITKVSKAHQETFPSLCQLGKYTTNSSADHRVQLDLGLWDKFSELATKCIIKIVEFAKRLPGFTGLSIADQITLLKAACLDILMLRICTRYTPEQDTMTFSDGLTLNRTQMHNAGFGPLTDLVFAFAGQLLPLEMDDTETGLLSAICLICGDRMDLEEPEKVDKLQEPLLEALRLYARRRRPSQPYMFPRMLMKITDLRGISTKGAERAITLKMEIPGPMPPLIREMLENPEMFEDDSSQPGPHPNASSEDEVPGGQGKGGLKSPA

[4] = molecular target: T4, Retinoic acid receptor RXR-alpha (Homo sapiens, UniProt P19793); assay: Transcriptional activation in CV-1 cells expressing RXR-alpha receptor;not active
T4 sequence (P19793 whole entry): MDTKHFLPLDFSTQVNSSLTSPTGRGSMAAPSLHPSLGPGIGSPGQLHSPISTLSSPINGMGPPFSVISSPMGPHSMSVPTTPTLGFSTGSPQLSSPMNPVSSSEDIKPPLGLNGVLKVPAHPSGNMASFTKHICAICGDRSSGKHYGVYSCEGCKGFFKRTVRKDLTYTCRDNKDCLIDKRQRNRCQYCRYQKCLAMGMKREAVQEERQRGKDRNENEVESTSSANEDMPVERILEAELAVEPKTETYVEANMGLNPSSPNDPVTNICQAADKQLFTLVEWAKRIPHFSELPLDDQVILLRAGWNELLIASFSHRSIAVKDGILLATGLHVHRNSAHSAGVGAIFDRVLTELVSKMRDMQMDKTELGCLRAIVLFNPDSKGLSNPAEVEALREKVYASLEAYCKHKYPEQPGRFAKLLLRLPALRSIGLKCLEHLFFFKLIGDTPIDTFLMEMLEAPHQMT

[5] = molecular target: T4, Retinoic acid receptor RXR-alpha; assay: Transcriptional activation in CV-1 cells expressing RXR-alpha receptor
[6] = molecular target: T2, Retinoic acid receptor alpha; assay: Transcriptional activation in CV-1 cells expressing RAR-alpha receptor; Not active; assay type: cell-based; procedure, shortened: as §1

Row | Structure (SMILES) | EC50 [1] | EC50 [2] | EC50 [3] | EC50 [4] | EC50 [5] | EC50 [6]
1 | C/C(=C\c1ccc(C(=O)O)cc1)c1ccc2c(c1)C(C)(C)CS2 | 18 nM | 420 nM | 30 nM | Not Active |  | 
2 | C/C(=C\c1ccc(C(=O)O)cc1)c1ccc2c(c1)C(C)(C)CO2 | 320 nM | 2300 nM | 460 nM | Not Active |  | 
3 | COC(=O)c1ccc(/C=C(\C)c2ccc3c(c2)C(C)(C)CCS3)cc1 | 110 nM | 620 nM | 84 nM | Not Active |  | 
4 | C/C(=C\c1ccc(C(=O)O)cc1)c1ccc2c(c1)C(C)(C)CCO2 | 190 nM | 1100 nM | 200 nM | Not Active |  | 
5 | COC(=O)c1ccc(/C=C(\C)c2ccc3c(c2)C(C)(C)CCO3)cc1 | 140 nM | 1100 nM | 330 nM | Not Active |  | 
6 | COC(=O)c1ccc(/C=C(\C)c2ccc3c(c2)C(C)(C)CO3)cc1 | 430 nM |  | 400 nM | Not Active |  | Not Active

Results, then the molecule that gave them:

Row | EC50 [1] | EC50 [2] | EC50 [3] | EC50 [4] | EC50 [5] | EC50 [6] | Structure (SMILES)
7 | 1200 nM | 1000 nM | 8 nM |  | 2600 nM |  | CC(/C=C/C=C(\C)c1ccc2c(c1)C(C)(C)CS2)=C\C(=O)O
8 | 770 nM | 800 nM | 230 nM |  | 2800 nM |  | CC(/C=C/C=C(\C)c1ccc2c(c1)C(C)(C)CO2)=C\C(=O)O
9 | 43 nM | 1400 nM | 12 nM |  | 2700 nM |  | CC(/C=C/C=C(\C)c1ccc2c(c1)C(C)(C)CCS2)=C\C(=O)O
10 | 72 nM | 740 nM | 39 nM |  | 2800 nM |  | CC(/C=C/C=C(\C)c1ccc2c(c1)C(C)(C)CCO2)=C\C(=O)O
